Calls of active or inactive are those of the source. The calls are words filed in the database; no cut-off is given here.
tested on: Escherichia coli; experiment: Ratio of Kcat to Km for Escherichia coli CF0042 beta-lactamase TEM-35; set-up: unit not given here
Method in brief: (§1)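 Each beta-lactamase was purified to homogeneity. Kinetic constants (kcat, Km) for beta-lactam substrates, including penicillins, were determined by computerized microacidimetry.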

Row | SMILES | kcat/Km
1 | CC(=O)OCC1=C(C(=O)O)N2C(=O)[C@@H](NC(=O)Cc3cccs3)[C@H]2SC1 | 0.04
2 | CC1(C)S[C@@H]2[C@H](NC(=O)[C@H](N)c3ccc(O)cc3)C(=O)N2[C@H]1C(=O)O | 8.5
3 | CCN1CCN(C(=O)N[C@@H](C(=O)N[C@@H]2C(=O)N3[C@@H]2SC(C)(C)[C@@H]3C(=O)O)c2ccccc2)C(=O)C1=O | 2.9
4 | CC1(C)S[C@@H]2[C@H](NC(=O)Cc3ccccc3)C(=O)N2[C@H]1C(=O)O | 7.5
5 | CC1(C)S[C@@H]2[C@H](NC(=O)[C@H](C(=O)O)c3ccsc3)C(=O)N2[C@H]1C(=O)O | 0.4

tested on: Escherichia coli; experiment: Activity of Escherichia coli DH5alpha beta-lactamase TEM-12 by microacidimetric method; method in brief: as §1

Row | SMILES | Km [µM] | kcat [s⁻¹]
6 | CC(C)(O/N=C(\C(=O)N[C@@H]1C(=O)N2C(C(=O)[O-])=C(C[n+]3ccccc3)CS[C@H]12)c1csc(N)n1)C(=O)O | 254 | 11.1
7 | CC(=O)OCC1=C(C(=O)O)N2C(=O)[C@@H](NC(=O)Cc3cccs3)[C@H]2SC1 | 327 | 46
8 | CC1(C)S[C@@H]2[C@H](NC(=O)[C@H](N)c3ccc(O)cc3)C(=O)N2[C@H]1C(=O)O | 7.5 | 60
9 | CCN1CCN(C(=O)N[C@@H](C(=O)N[C@@H]2C(=O)N3[C@@H]2SC(C)(C)[C@@H]3C(=O)O)c2ccccc2)C(=O)C1=O | 15 | 89
10 | CO/N=C(\C(=O)N[C@@H]1C(=O)N2C(C(=O)O)=C(COC(C)=O)CS[C@H]12)c1csc(N)n1 | 320 | 10.6
11 | CC1(C)S[C@@H]2[C@H](NC(=O)Cc3ccccc3)C(=O)N2[C@H]1C(=O)O | 7 | 80
12 | C[C@H]1[C@H](NC(=O)/C(=N\OC(C)(C)C(=O)O)c2csc(N)n2)C(=O)N1S(=O)(=O)O | 247 | 2
13 | CC1(C)S[C@@H]2[C@H](NC(=O)[C@H](C(=O)O)c3ccsc3)C(=O)N2[C@H]1C(=O)O | 12 | 19

tested on: Escherichia coli str. K-12 substr. DH10B

Row | SMILES | kcat [s⁻¹]
14 | CC(C)(O/N=C(\C(=O)N[C@@H]1C(=O)N2C(C(=O)[O-])=C(C[n+]3ccccc3)CS[C@H]12)c1csc(N)n1)C(=O)O | 16

tested on: Escherichia coli; experiment: Ratio of Kcat/Km for Escherichia coli DH5alpha beta-lactamase TEM-1 to Kcat/Km for Escherichia coli DH5alpha beta-lactamase TEM-158; method in brief: as §1

Row | SMILES | Ratio
15 | CC1(C)S[C@@H]2[C@H](NC(=O)[C@H](N)c3ccc(O)cc3)C(=O)N2[C@H]1C(=O)O | 8
16 | CCN1CCN(C(=O)N[C@@H](C(=O)N[C@@H]2C(=O)N3[C@@H]2SC(C)(C)[C@@H]3C(=O)O)c2ccccc2)C(=O)C1=O | 8
17 | CC1(C)S[C@@H]2[C@H](NC(=O)Cc3ccccc3)C(=O)N2[C@H]1C(=O)O | 8
18 | CC1(C)S[C@@H]2[C@H](NC(=O)[C@H](C(=O)O)c3ccsc3)C(=O)N2[C@H]1C(=O)O | 8

tested on: Escherichia coli; experiment: Antibacterial activity against Escherichia coli BER1 producing TEM-158 by microdilution method; format: functional, organism-based

Row | SMILES | Activity
19 | CO/N=C(\C(=O)N[C@@H]1C(=O)N2C(C(=O)[O-])=C(C[N+]3(C)CCCC3)CS[C@H]12)c1csc(N)n1 | inactive
20 | CC(C)(O/N=C(\C(=O)N[C@@H]1C(=O)N2C(C(=O)[O-])=C(C[n+]3ccccc3)CS[C@H]12)c1csc(N)n1)C(=O)O | inactive
21 | CC(=O)OCC1=C(C(=O)O)N2C(=O)[C@@H](NC(=O)Cc3cccs3)[C@H]2SC1 | inactive
22 | CO[C@@]1(NC(=O)Cc2cccs2)C(=O)N2C(C(=O)O)=C(COC(N)=O)CS[C@@H]21 | inactive
23 | CC1(C)S[C@@H]2[C@H](NC(=O)[C@H](N)c3ccc(O)cc3)C(=O)N2[C@H]1C(=O)O | inactive
24 | CCN1CCN(C(=O)N[C@@H](C(=O)N[C@@H]2C(=O)N3[C@@H]2SC(C)(C)[C@@H]3C(=O)O)c2ccccc2)C(=O)C1=O | inactive
25 | CO/N=C(\C(=O)N[C@@H]1C(=O)N2C(C(=O)O)=C(COC(C)=O)CS[C@H]12)c1csc(N)n1 | inactive
26 | CO/N=C(\C(=O)N[C@@H]1C(=O)N2C(C(=O)O)=C(COC(N)=O)CS[C@H]12)c1ccco1 | inactive
27 | C[C@H]1[C@H](NC(=O)/C(=N\OC(C)(C)C(=O)O)c2csc(N)n2)C(=O)N1S(=O)(=O)O | inactive
28 | C[C@@H](O)[C@H]1C(=O)N2C(C(=O)O)=C(SCCNC=N)C[C@H]12 | inactive
29 | CC1(C)S[C@@H]2[C@H](NC(=O)[C@H](C(=O)O)c3ccsc3)C(=O)N2[C@H]1C(=O)O | inactive

tested on: Escherichia coli; experiment: Activity of Escherichia coli CF0042 beta-lactamase TEM-35 by microacidimetric method; method in brief: as §1

Row | SMILES | kcat [s⁻¹] | Km [µM]
30 | CC(C)(O/N=C(\C(=O)N[C@@H]1C(=O)N2C(C(=O)[O-])=C(C[n+]3ccccc3)CS[C@H]12)c1csc(N)n1)C(=O)O | < 0.1 | 
31 | CC(=O)OCC1=C(C(=O)O)N2C(=O)[C@@H](NC(=O)Cc3cccs3)[C@H]2SC1 | 52 | 1200
32 | CC1(C)S[C@@H]2[C@H](NC(=O)[C@H](N)c3ccc(O)cc3)C(=O)N2[C@H]1C(=O)O | 900 | 245
33 | CCN1CCN(C(=O)N[C@@H](C(=O)N[C@@H]2C(=O)N3[C@@H]2SC(C)(C)[C@@H]3C(=O)O)c2ccccc2)C(=O)C1=O | 945 | 320
34 | CO/N=C(\C(=O)N[C@@H]1C(=O)N2C(C(=O)O)=C(COC(C)=O)CS[C@H]12)c1csc(N)n1 | < 0.1 | 
35 | CC1(C)S[C@@H]2[C@H](NC(=O)Cc3ccccc3)C(=O)N2[C@H]1C(=O)O | 1050 | 140
36 | C[C@H]1[C@H](NC(=O)/C(=N\OC(C)(C)C(=O)O)c2csc(N)n2)C(=O)N1S(=O)(=O)O | < 0.1 | 
37 | CC1(C)S[C@@H]2[C@H](NC(=O)[C@H](C(=O)O)c3ccsc3)C(=O)N2[C@H]1C(=O)O | 125 | 320

tested on: Escherichia coli; experiment: Ratio of Kcat to Km for Escherichia coli DH5alpha beta-lactamase TEM-12; set-up: unit not given here; method in brief: as §1

Row | SMILES | kcat/Km
38 | CC(C)(O/N=C(\C(=O)N[C@@H]1C(=O)N2C(C(=O)[O-])=C(C[n+]3ccccc3)CS[C@H]12)c1csc(N)n1)C(=O)O | 0.04
39 | CC(=O)OCC1=C(C(=O)O)N2C(=O)[C@@H](NC(=O)Cc3cccs3)[C@H]2SC1 | 0.02
40 | CC1(C)S[C@@H]2[C@H](NC(=O)[C@H](N)c3ccc(O)cc3)C(=O)N2[C@H]1C(=O)O | 8
41 | CCN1CCN(C(=O)N[C@@H](C(=O)N[C@@H]2C(=O)N3[C@@H]2SC(C)(C)[C@@H]3C(=O)O)c2ccccc2)C(=O)C1=O | 6
42 | CO/N=C(\C(=O)N[C@@H]1C(=O)N2C(C(=O)O)=C(COC(C)=O)CS[C@H]12)c1csc(N)n1 | 0.03
43 | CC1(C)S[C@@H]2[C@H](NC(=O)Cc3ccccc3)C(=O)N2[C@H]1C(=O)O | 11
44 | C[C@H]1[C@H](NC(=O)/C(=N\OC(C)(C)C(=O)O)c2csc(N)n2)C(=O)N1S(=O)(=O)O | 0.008
45 | CC1(C)S[C@@H]2[C@H](NC(=O)[C@H](C(=O)O)c3ccsc3)C(=O)N2[C@H]1C(=O)O | 1.6

tested on: Escherichia coli; experiment: Ratio of Kcat/Km for Escherichia coli DH5alpha beta-lactamase TEM-35 to Kcat/Km for Escherichia coli DH5alpha beta-lactamase TEM-158; method in brief: as §1

Row | SMILES | Ratio
46 | CC1(C)S[C@@H]2[C@H](NC(=O)[C@H](N)c3ccc(O)cc3)C(=O)N2[C@H]1C(=O)O | 8
47 | CCN1CCN(C(=O)N[C@@H](C(=O)N[C@@H]2C(=O)N3[C@@H]2SC(C)(C)[C@@H]3C(=O)O)c2ccccc2)C(=O)C1=O | 8
48 | CC1(C)S[C@@H]2[C@H](NC(=O)Cc3ccccc3)C(=O)N2[C@H]1C(=O)O | 8
49 | CC1(C)S[C@@H]2[C@H](NC(=O)[C@H](C(=O)O)c3ccsc3)C(=O)N2[C@H]1C(=O)O | 8

tested on: Escherichia coli; experiment: Antibacterial activity against Escherichia coli BER1 producing beta-lactamase TEM-158; format: functional, organism-based

Row | SMILES | Activity
50 | CO/N=C(\C(=O)N[C@@H]1C(=O)N2C(C(=O)[O-])=C(C[N+]3(C)CCCC3)CS[C@H]12)c1csc(N)n1 | inactive
51 | CC(C)(O/N=C(\C(=O)N[C@@H]1C(=O)N2C(C(=O)[O-])=C(C[n+]3ccccc3)CS[C@H]12)c1csc(N)n1)C(=O)O | inactive
52 | CC(=O)OCC1=C(C(=O)O)N2C(=O)[C@@H](NC(=O)Cc3cccs3)[C@H]2SC1 | inactive
53 | CO[C@@]1(NC(=O)Cc2cccs2)C(=O)N2C(C(=O)O)=C(COC(N)=O)CS[C@@H]21 | inactive
54 | CC1(C)S[C@@H]2[C@H](NC(=O)[C@H](N)c3ccc(O)cc3)C(=O)N2[C@H]1C(=O)O | inactive
55 | CCN1CCN(C(=O)N[C@@H](C(=O)N[C@@H]2C(=O)N3[C@@H]2SC(C)(C)[C@@H]3C(=O)O)c2ccccc2)C(=O)C1=O | inactive
56 | CO/N=C(\C(=O)N[C@@H]1C(=O)N2C(C(=O)O)=C(COC(C)=O)CS[C@H]12)c1csc(N)n1 | inactive
57 | CO/N=C(\C(=O)N[C@@H]1C(=O)N2C(C(=O)O)=C(COC(N)=O)CS[C@H]12)c1ccco1 | inactive
58 | C[C@H]1[C@H](NC(=O)/C(=N\OC(C)(C)C(=O)O)c2csc(N)n2)C(=O)N1S(=O)(=O)O | inactive
59 | C[C@@H](O)[C@H]1C(=O)N2C(C(=O)O)=C(SCCNC=N)C[C@H]12 | inactive
60 | CC1(C)S[C@@H]2[C@H](NC(=O)[C@H](C(=O)O)c3ccsc3)C(=O)N2[C@H]1C(=O)O | inactive

tested on: Escherichia coli; experiment: Ratio of Kcat/Km for Escherichia coli DH5alpha beta-lactamase TEM-12 to Kcat/Km for Escherichia coli DH5alpha beta-lactamase TEM-158; method in brief: as §1

Row | SMILES | Ratio
61 | CO/N=C(\C(=O)N[C@@H]1C(=O)N2C(C(=O)[O-])=C(C[N+]3(C)CCCC3)CS[C@H]12)c1csc(N)n1 | 4
62 | CC(C)(O/N=C(\C(=O)N[C@@H]1C(=O)N2C(C(=O)[O-])=C(C[n+]3ccccc3)CS[C@H]12)c1csc(N)n1)C(=O)O | 4
63 | CC(=O)OCC1=C(C(=O)O)N2C(=O)[C@@H](NC(=O)Cc3cccs3)[C@H]2SC1 | 4
64 | CO[C@@]1(NC(=O)Cc2cccs2)C(=O)N2C(C(=O)O)=C(COC(N)=O)CS[C@@H]21 | 4
65 | CC1(C)S[C@@H]2[C@H](NC(=O)[C@H](N)c3ccc(O)cc3)C(=O)N2[C@H]1C(=O)O | 4
66 | CCN1CCN(C(=O)N[C@@H](C(=O)N[C@@H]2C(=O)N3[C@@H]2SC(C)(C)[C@@H]3C(=O)O)c2ccccc2)C(=O)C1=O | 8
67 | CO/N=C(\C(=O)N[C@@H]1C(=O)N2C(C(=O)O)=C(COC(C)=O)CS[C@H]12)c1csc(N)n1 | 4
68 | CC1(C)S[C@@H]2[C@H](NC(=O)Cc3ccccc3)C(=O)N2[C@H]1C(=O)O | 8
69 | CO/N=C(\C(=O)N[C@@H]1C(=O)N2C(C(=O)O)=C(COC(N)=O)CS[C@H]12)c1ccco1 | 4
70 | C[C@H]1[C@H](NC(=O)/C(=N\OC(C)(C)C(=O)O)c2csc(N)n2)C(=O)N1S(=O)(=O)O | 4
71 | C[C@@H](O)[C@H]1C(=O)N2C(C(=O)O)=C(SCCNC=N)C[C@H]12 | 4
72 | CC1(C)S[C@@H]2[C@H](NC(=O)[C@H](C(=O)O)c3ccsc3)C(=O)N2[C@H]1C(=O)O | 8

— ChEMBL document CHEMBL1137638, “TEM-158 (CMT-9), a new member of the CMT-type extended-spectrum beta-lactamases” (Antimicrob Agents Chemother, 2007)
